The record followed here is ChEMBL document CHEMBL3272286, “Inhibitors of Bacillus subtilis DNA polymerase III. Structure-activity relationships of 6-(phenylhydrazino)uracils” (J Med Chem, 1977).

Where only a bound is given, the exact number is not on record here.

The nature of assay [1]: Inhibition of wild type Bacillus subtilis DNA polymerase-3 using DNAase 1-treated DNA as template assessed as inhibition of dGTP truncated DNA synthesis by measuring incorporation of [3H]-TMP in presence of dithiothreitol. Summed up: (§1)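 dGTP-omitted pol III reaction, 30 °C, 5 min, in 0.05 mL: 20% glycerol, 50 mM Tris HCl pH 7.6, 10 mM MgCl2, 30 mM NaCl, 1.2 mM DNAase I-activated calf thymus DNA, 5 mM DTT, 0.1 mg/mL BSA, 10 μM each dATP, dCTP and [3H]-TTP, 0.005-0.1 unit enzyme. Read-out is acid-insoluble radioactivity. Ki is the inhibitor concentration giving 50% inhibition.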

Assay [2] deals with Bacillus subtilis. The assay can be described thus: Resistance ratio of Ki for HPUra/HPiCyt-resistant Bacillus subtilis DNA polymerase-3/azp-12 mutant to Ki for wild type Bacillus subtilis DNA polymerase-3.
Assay [3] can be described thus: Inhibition of HPUra/HPiCyt-resistant Bacillus subtilis DNA polymerase-3/azp-12 mutant using DNAase 1-treated DNA as template assessed as inhibition of dGTP truncated DNA synthesis by measuring incorporation of [3H]-TMP in presence of dithiothreitol. In outline: as §1
Assay [4] concerns Bacillus subtilis. Briefly: Inhibition of HPUra/HPiCyt-resistant Bacillus subtilis DNA polymerase-3/azp-12 mutant using DNAase 1-treated DNA as template assessed as inhibition of dGTP truncated DNA synthesis by measuring incorporation of [3H]-TMP at 20 uM relative to control in presence of dithiothreitol. Summed up: as §1
Assay [5] relates to Bacillus subtilis. Briefly: Inhibition of wild type Bacillus subtilis DNA polymerase-3 using DNAase 1-treated DNA as template assessed as inhibition of dGTP truncated DNA synthesis by measuring incorporation of [3H]-TMP at 20 uM in presence of dithiothreitol relative to control. In outline: as §1
Assay [6] concerns Bacillus subtilis. The assay can be described thus: Inhibition of wild type Bacillus subtilis DNA polymerase-3 using DNAase 1-treated DNA as template assessed as inhibition of dGTP truncated DNA synthesis by measuring incorporation of [3H]-TMP at 1 mM in presence of dithiothreitol relative to control. In outline:
as §1

Broadly, the Ki is a dissociation constant, usually derived from enzyme kinetics or from competition with a known ligand. Take `Cc1ccc(NNc2cc(=O)[nH]c(=O)[nH]2)cc1Cl`: the Ki in assay [1] was 0.8 µM. In the case of `Nc1nc(NNc2ccc(O)cc2)cc(=O)[nH]1`, in the assay with Bacillus subtilis [2], the Ratio Ki was 30.

As for `Cc1cc(NNc2cc(=O)[nH]c(=O)[nH]2)cc(C)c1O`, in assay [1], the Ki is 124 µM.

For `Nc1ccc(NNc2cc(=O)[nH]c(=O)[nH]2)cc1`, the inhibitory constant (Ki) is 7.1 µM in assay [1] and 76.4 µM in assay [3]. What is called inhibition is the share of the control response that was lost under treatment. `O=c1cc(NNc2ccc(Br)cc2)[nH]c(=O)[nH]1`: in assay [1], the Ki was 0.7 µM. Also, the figures for the inhibition with Bacillus subtilis [4] and with Bacillus subtilis [5] were 95% and 82%, respectively. For the compound `Cc1cccc(NNc2cc(=O)[nH]c(=O)[nH]2)c1`, the Ki in assay [1] is 2.5 µM. The inhibition in the assay with Bacillus subtilis [4] amounted to 85%; in the assay with Bacillus subtilis [5] it was 80%. Consider `CN(Nc1cc(=O)[nH]c(=O)[nH]1)c1ccccc1`, for which the Ki in assay [1] stood at 480 µM. Still for that read-out and setting: the result for `CCc1ccccc1NNc1cc(=O)[nH]c(=O)[nH]1` reads 562 µM.

Consider `O=c1cc(NNc2ccccc2)[nH]c(=O)[nH]1`, for which the Ki in assay [1] came out at 1.4 µM; in assay [3], 2.1 µM. With `O=c1cc(NNc2cccc(Cl)c2)[nH]c(=O)[nH]1`, the inhibition constant (Ki) in assay [1] is 1.1 µM. Consider `Nc1cc(O)nc(O)n1`, for which, in the assay on Bacillus subtilis [6], the inhibition is below 10%.

With `Cc1cc(NNc2cc(=O)[nH]c(=O)[nH]2)ccc1O`, the Ki in assay [1] worked out at 51.2 µM.

With `O=c1cc(NNc2ccc(Cl)cc2)[nH]c(=O)[nH]1`, the Ki in assay [1] came out at 0.9 µM. For the same compound, the inhibition turned out to be 95% in the assay on Bacillus subtilis [4] and 91% in the assay with Bacillus subtilis [5]. In the case of `O=C(O)c1ccc(NNc2cc(=O)[nH]c(=O)[nH]2)cc1`, in assay [1], the Ki was found to be 98 µM.

Take `O=c1cc(NNc2cccc(F)c2)[nH]c(=O)[nH]1`: in assay [1], the Ki stood at 0.7 µM. For the compound `CCc1ccc(NNc2cc(=O)[nH]c(=O)[nH]2)cc1`, the Ki in assay [1] was 1.6 µM. On the same count and under the same terms, the result for `O=c1cc(NNc2ccc([N+](=O)[O-])cc2)[nH]c(=O)[nH]1` reads 26.3 µM; that for `CC(=O)Nc1ccc(NNc2cc(=O)[nH]c(=O)[nH]2)cc1`, 560 µM.

For the compound `Cn1c(=O)cc(NNc2ccc(O)cc2)[nH]c1=O`, the Ki in assay [1] is 0.5 µM.

Turning to `Cn1c(NNc2ccccc2)cc(=O)[nH]c1=O`, in the assay on Bacillus subtilis [6], the inhibition was below 10%. On to `Cc1ccc(NNc2cc(=O)[nH]c(=O)[nH]2)cc1C`, for which the Ki in assay [1] stood at 1.4 µM. With `O=c1cc(NNc2ccc(O)cc2)[nH]c(=O)[nH]1`, the Ki worked out at 0.4 µM in assay [1] and 20 µM in assay [3]. The Ratio Ki in the assay on Bacillus subtilis [2] was 50. Take `Cc1ccc(NNc2cc(=O)[nH]c(=O)[nH]2)cc1`: the inhibition constant Ki in assay [1] is 0.5 µM; in assay [3], 0.4 µM. As to `CS(=O)(=O)c1ccc(NNc2cc(=O)[nH]c(=O)[nH]2)cc1`, the Ki in assay [1] turned out to be 209 µM. Same read-out and setting: under `O=c1cc(NNc2cccc(Br)c2)[nH]c(=O)[nH]1` stands 1.4 µM; under `O=c1cc(NNc2ccccc2F)[nH]c(=O)[nH]1`, 7.2 µM; under `O=c1cc(NNc2ccc(O)c(Cl)c2)[nH]c(=O)[nH]1`, 8.8 µM. With `Cn1c(=O)cc(NNc2ccccc2)[nH]c1=O`, in assay [1], the inhibition constant Ki was 1.6 µM. Regarding `O=c1cc(NNc2ccc(Cl)c(Cl)c2)[nH]c(=O)[nH]1`, in assay [1], the Ki worked out at 0.6 µM. Same read-out and setting: the result for `CCCCc1ccc(NNc2cc(=O)[nH]c(=O)[nH]2)cc1` reads 2300 µM. With `NNc1cc(=O)[nH]c(=O)[nH]1`, in the assay with Bacillus subtilis [6], the inhibition was below 10%.

For the compound `O=c1cc(NNc2ccc(F)cc2)[nH]c(=O)[nH]1`, in assay [1], the Ki came out at 3 µM. For the same compound, the results for the inhibition in the assay with Bacillus subtilis [4] and in the assay with Bacillus subtilis [5] were 93% and 82%, respectively. Consider `Cc1ccccc1NNc1cc(=O)[nH]c(=O)[nH]1`, for which the Ki in assay [1] worked out at 234 µM.
